From PubChem BioAssay
The list is not random: actives were taken first. Their share in the collection is about 2.4%.
OPRM1-OPRD1 ag: agonists of human mu-delta opioid receptor heterodimerization. P35372+P41143. cells, OPRM1-OPRD1 heterodimerization, luminescence. activation, % at 9.3 µM. actives 0.3% (n = 340,000). AID 504326; in the data active = activation above about 18%;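 note: 0% = vehicle-treated cells and 100% = reference agonist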
HTR5A ag: activates human HTR5A in OPRM1-OPRD1 agonist counter-screen; P47898; HTR5A agonist assay, luminescence, cell-based; actives 0.61% (n = 340,000); activation, % at 9.3 µM; AID 504692; in the data active = activation mostly above about 9.5%, no sharp cut-off; inactive = mostly below about 7.6%;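 note: 0% = cells with vehicle only and 100% = reference agonist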
HTR5A inv ag: inverse agonist of human HTR5A in OPRM1-OPRD1 counter-screen. actives 0.083% (n = 340,000). inhibition, % at 9.3 µM. AID 504634. HTR5A cell line, luminescence, inverse agonism. P47898; in the data active = inhibition mostly above about 23%, no sharp cut-off; inactive = mostly below about 18%;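 note: 0% = cells with DMSO and 100% = no-cell wells with DMSO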
MC4R ag barr: human MC4R agonism via beta-arrestin; P32245; U2OS MC4R beta-arrestin complementation, luminescence; percent of melanotan II response, DMSO zero; activation, % at 8.9 µM; actives 0.98% (n = 360,000);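 active = activation above a per-plate cutoff, the mean activation of sample wells on that plate plus 3 SD, cut at about 8% in these data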
Target sequence (P32245 whole entry, looked up): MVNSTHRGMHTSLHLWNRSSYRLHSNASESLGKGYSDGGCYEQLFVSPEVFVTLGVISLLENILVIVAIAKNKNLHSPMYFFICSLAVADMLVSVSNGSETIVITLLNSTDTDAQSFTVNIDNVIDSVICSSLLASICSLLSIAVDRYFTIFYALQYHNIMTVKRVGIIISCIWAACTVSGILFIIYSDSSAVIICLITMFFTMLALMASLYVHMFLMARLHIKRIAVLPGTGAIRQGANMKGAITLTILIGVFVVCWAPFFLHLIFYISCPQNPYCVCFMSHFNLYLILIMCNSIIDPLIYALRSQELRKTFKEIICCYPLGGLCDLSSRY
MC4R antagonist: antagonists of human melanocortin 4 receptor (MC4R). AID 540295. actives 0.48% (n = 360,000). MC4R-expressing cells, MTII-stimulated cAMP, LANCE TR-FRET. inhibition, % at 6.5 µM. P32245;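 active = inhibition above its plate's cutoff, the mean of tested wells on that plate plus 3 SD, cut at about 29% in these data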;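 note: 0% = Melanotan II alone and 100% = Melanotan II plus saturating MCL0020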
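material = U2OS cells stably expressing human melanocortin 4 receptor (MC4R) | also added = Melanotan II challenge | dosing = single nominal compound dose of 6.5 µM | detection = TR-FRET with Eu-cAMP and labeled anti-cAMP, 671 nm | replication = singlicate | timing = compound 30 min, challenge 1 h, detection 1 h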
MOR-DOR inv ag: inverse agonist of human OPRM1-OPRD1 heterodimerization | P35372+P41143 | cell-based MOR-DOR heterodimer luminescence, inverse agonism | inhibition, % at 9.3 µM | actives 0.21% (n = 340,000) | AID 504357; in the data active = inhibition above about 22%, passing the limit was not always enough;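 note: 0% = cells with DMSO and 100% = wells without cells with DMSO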
MC4R barr conf: human MC4R beta-arrestin agonism confirmation. shares compounds with MC4R ag barr. actives 31% (n = 2,400). U2OS MC4R beta-arrestin recruitment, luminescence; scaled DMSO 0%, Melanotan II 100%. activation, % at 8.9 µM;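 active = mean activation across replicates above the hit cutoff set in the earlier primary screen, cut at about 8% in these data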
MOR-DOR barr ag: counter-screen for MC4R agonists: agonists of mu-delta opioid heterodimer; shares compounds with MC4R ag barr; U2OS PathHunter beta-arrestin, beta-gal luminescence; percent of deltorphin B response, DMSO zero; activation, % at 9.2 µM; actives 5.8% (n = 2,400); AID 602194;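 active = mean activation across replicates exceeds the hit threshold derived in the earlier primary screen, cut at about 18% in these data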;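 note: 100% = deltorphin B at 0.9 µM final and 0% = DMSO alone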
Numbers without * were called inactive; i = inactive; x = not tested or not shown.

SMILES	OPRM1-OPRD1 ag	HTR5A ag	HTR5A inv ag	MC4R ag barr	MC4R antagonist	MOR-DOR inv ag	MC4R barr conf	MOR-DOR barr ag
COc1ccccc1C(CNC(=O)c1cccc(NS(=O)(=O)c2ccc(C)c(F)c2)c1)N(C)C (stereo unspecified)	7	1	-2	-4	13	-44	x	x
CCOc1ccc(NC(=O)/C=C/c2ccc(OC)cc2)c([N+](=O)[O-])c1	-2	2	-14	-1	-3	8	x	x
CC(C)(C)CC(C)(C)c1ccc(OCCOCC[N+](C)(C)Cc2ccccc2)cc1	i	13	-15	12*	7	i	35*	i
CCOc1cc(S(=O)(=O)n2cnc(C)c2)ccc1Cl	0	1	-4	2	13	-2	x	x
Cc1cccc(NC(=O)CSc2nc(COc3ccccc3)nc3ccccc23)c1C	-1	2	-12	20*	7	4	3	4
O=C(Nc1ccc2c(c1)C(=O)c1ccccc1-2)c1ccccc1	-1	1	-3	-1	-5	4	x	x
O=C(CSc1nc2ccccc2s1)Nc1ccc2c(c1)oc1ccccc12	4	8	-32	17*	4	-21	5	4
O=C(NCc1ccccc1Cl)c1cc(C(=O)C2CC2)c[nH]1	-2	-1	12	-2	2	9	x	x
CCCC(=O)Oc1ccccc1C1SCc2cc(C)c(C)cc2CS1	4	1	-20	16*	10	-20	5	4
CC1CCCC(NC(=O)COC(=O)c2ccc(S(=O)(=O)N3CCOCC3)cc2)C1C (stereo unspecified)	1	1	-14	-2	5	-4	x	x
CCN1CCCC1CNC(=O)c1ccc2c(c1)NC(=O)/C(=C\c1ccc(C)cc1)S2 (stereo unspecified)	2	1	-3	15*	7	-9	13*	3
N#Cc1ccc(-c2cccnc2)nc1SCC(=O)c1ccccc1	1	6	-30	11*	8	-5	7	2
COc1cccc(CNC(=O)C2CCCN(S(=O)(=O)c3cccc4nonc34)C2)c1 (stereo unspecified)	-1	-1	18	0	3	4	x	x
CC1(C(=O)NS(=O)(=O)Cc2ccccc2)CCN1C(=O)C1(c2ccc(Cl)cc2)CCC1 (stereo unspecified)	x	x	x	-1	8	x	x	x
COC(=O)c1cccc(CN2C(=O)C(C)Sc3ccc(C(C)=O)cc32)c1 (stereo unspecified)	x	x	x	-2	-2	x	x	x
Cc1nn(-c2ccccc2)c2sc(C(=O)NNC(=O)COc3cccc4ccccc34)cc12	3	1	16	25*	4	-16	6	4
CN(C)CCOc1ccc(-c2c(-c3ccsc3)sc3ccccc23)cc1	5	9	-28	13*	12	-28	23*	9
COc1ccc(C(=O)N/C(=C\c2ccco2)C(=O)OCc2ccco2)cc1	-3	-2	15	-2	-6	17	x	x
COc1ccc(-c2ccc(C(=O)O)o2)c([N+](=O)[O-])c1	-2	-4	0	-1	5	8	x	x
Cc1cc2oc(C(=O)Nc3ccc(S(=O)(=O)Nc4nccs4)cc3)cc(=O)c2cc1Cl	-1	-1	14	9.7*	6	5	-2	2
COc1ccc(/C=C/C(=O)Nc2ccc(OC)cc2[N+](=O)[O-])cc1	3	6	-11	32*	-4	-16	7	10
CC(=O)c1cccc(-c2cnc3c(NC=O)cc(-c4ccc(F)cc4)cn23)c1	x	x	x	14*	5	x	15*	4
Cc1cccc(-c2nsc(SCC(=O)Nc3nccs3)n2)c1	8	6	-28	13*	6	-45	0	8
COc1ccc(-c2cnc3c(NC(C)=O)cc(-c4ccc(C(=O)NC5CC5)cc4)cn23)cc1OC	x	x	x	8	-2	x	x	x
O=C(O)CCN1C(=O)c2ccc(NC(=O)c3cccs3)cc2C1=O	-3	4	1	-2	2	14	x	x
SMILES	OPRM1-OPRD1 ag	HTR5A ag	HTR5A inv ag	MC4R ag barr	MC4R antagonist	MOR-DOR inv ag	MC4R barr conf	MOR-DOR barr ag
COc1cccc(-c2nc(NCc3ccccc3)c3ccccc3n2)c1O	3	8	-30	18*	0	-16	3	5
CCOC(=O)C1=C(c2ccccc2)NC(N)=NC1c1ccc(OCc2ccc(C(=O)OC)cc2)cc1 (stereo unspecified)	1	3	-10	14*	13	-3	6	9
CCCCCCC[C@@H](C/C=C/CCC(=O)N(C)C/C(=C/Cl)C/C(=C\C(=O)N1C[C@H](O)CC1=O)OC)OC	0	4	-13	3	3	0	x	x
CCCCCCc1cc2cc(S(=O)(=O)c3ccc(C)cc3)c(=O)oc2cc1O	9	4	-13	22*	5	-46	9.6*	6
CC(=O)N1CCN(Cc2nc3cc(NC(=O)NC4CCCCC4)ccc3n2C)CC1	1	1	-1	0	-7	-4	x	x
Cc1nn(-c2ccccc2)c(N2CCCC2)c1/C=N/NC(=S)Nc1ccccc1F	2	2	-5	14*	1	-11	3	2
O=C(NCCCN1CCCC1=O)c1sc2ccccc2c1Cl	1	-2	2	-3	10	-4	x	x
COc1ccc(S(=O)(=O)N2C(=O)/C(=C3\SC(N)=NC3=O)c3ccccc32)cc1	0	-3	10	0	14	-1	x	x
Cn1c(SCC(=O)Nc2ccc3c(c2)oc2ccccc23)nnc1-c1ccccc1	5	9	-33	10*	17	-29	5	4
Cc1ccc(OCC(=O)Nc2sc3c(c2C#N)CCC3)cc1C	-1	-1	-23	14*	3	4	2	5
O=C(/C=C/c1ccc(Cl)c([N+](=O)[O-])c1)Nc1ccc(N2CCCC2)c(Cl)c1	1	-2	-16	11*	21	-5	7	4
COC(=O)c1nc2nc(C)cc(C(F)(F)F)n2n1	1	3	-7	1	20	-6	x	x
CCOc1cccc(CN2CCCC(CNC(=O)c3cccc(OC)c3OC)C2)c1 (stereo unspecified)	-4	-6	24	-1	-6	18	x	x
CCN1CCN(Cc2ccc(NC(=O)c3ccc(C)c(NC(=O)C(=O)c4c[nH]c5ccccc45)c3)cc2C(F)(F)F)CC1	5	2	-13	22*	7	-31	21*	10
COc1ccc(S(=O)(=O)N2CCOCC2)cc1C(=O)NCc1c(C)nn(Cc2ccccc2)c1C	0	4	-12	-1	20	2	x	x
